Screening data deposited in PubChem BioAssay by The Scripps Research Institute Molecular Screening Center.
OX1R antag-1 = OX1R (HCRTR1) antagonists, primary screen, fluorescence, CHO/OX1R cells, Fluo-8 calcium, orexin A | Orexin/Hypocretin receptor type 1 (Homo sapiens), O43613 | Fluo-8 calcium fluorescence | inhibition, % at 5 µM | 330,000 tested, 0.43% active;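 active means inhibition above its plate's threshold, mean inhibition of all tested compounds on the plate plus 3 SD, cut at about 37% in these data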;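 further: 0% = orexin A challenge wells and 100% = SB-334867-A antagonist wells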
GPR7 antag = GPR7 receptor antagonists, primary screen, cell-based, fluorescence, single concentration | inhibition, % at 4.4 µM | GPR7-expressing cells, fluorescence antagonist assay | 290,000 tested, 1.1% active; in the data active means inhibition above about 16%, passing the limit was not always enough;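 further: cells stimulated with the agonist NPW; 0% = agonist with vehicle and 100% = vehicle without agonist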
CHO parental Ca = ATP-evoked calcium signal inhibitors, parental CHO, primary screen, counter-screen for OX1R antagonist project, cell-based, fluorescence, Fluo-8 calcium dye; inhibition, % at 5.6 µM; 330,000 tested, 0.63% active; AID 463079, 2010; parental CHO-K1, ATP-induced calcium, Fluo-8 fluorescence;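 active means inhibition above that plate's mean sample inhibition plus 3 SD, cut at about 26% in these data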;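 further: 0% = ATP-challenged DMSO wells and 100% = DMSO wells without ATP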
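Material: Parental CHO cells | Reagent: ATP | Compound dosing: Single nominal dose of 5.6 µM per compound | Detection: Intracellular calcium via Fluo-8 no-wash fluorescent dye | Read-out: % inhibition of ATP-induced calcium mobilization | Benchmarks: Low control ATP plus DMSO, high control DMSO only | Replicates: Singlicate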
TRPML3 ag = human TRPML3 channel agonists, primary screen, cell-based, HEK293 TRPML3-YFP, Fluo-8 calcium fluorescence, 3 µM; Mucolipin-3 (Homo sapiens), Q8TDD5; 100% = the carbachol control signal; activation, % at 3 µM; 220,000 tested, 0.29% active; AID 1448, 2008;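 active means activation above its plate's cutoff, the mean activation of the plate's test wells plus 3 SD, cut at about 12% in these data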;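 further: 0% = DMSO only wells and 100% = carbachol wells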
Target sequence (Q8TDD5 whole entry, looked up): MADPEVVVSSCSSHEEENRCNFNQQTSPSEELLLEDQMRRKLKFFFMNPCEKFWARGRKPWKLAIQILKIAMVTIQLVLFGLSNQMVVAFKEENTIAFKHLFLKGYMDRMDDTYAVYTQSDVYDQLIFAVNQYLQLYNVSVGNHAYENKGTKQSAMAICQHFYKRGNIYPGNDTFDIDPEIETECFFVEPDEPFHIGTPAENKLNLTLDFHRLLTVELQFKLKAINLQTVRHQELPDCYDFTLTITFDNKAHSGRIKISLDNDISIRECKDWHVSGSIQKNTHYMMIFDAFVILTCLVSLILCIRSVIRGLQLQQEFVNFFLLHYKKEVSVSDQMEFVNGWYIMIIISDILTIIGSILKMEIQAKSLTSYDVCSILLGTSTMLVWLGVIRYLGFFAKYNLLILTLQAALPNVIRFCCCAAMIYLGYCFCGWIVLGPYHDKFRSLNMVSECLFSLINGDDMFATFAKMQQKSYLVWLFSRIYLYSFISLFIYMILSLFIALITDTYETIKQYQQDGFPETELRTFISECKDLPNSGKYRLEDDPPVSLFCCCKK
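Material: HEK293 cells stably carrying human TRPML3-YFP; compound dosing: single dose, 3 µM final nominal compound, 0.3% DMSO final; incubation: 1-h 37 °C dye load, 5-s basal, 120-s post-compound reads; technique: Fluo-8 intracellular calcium fluorescence, excitation 470-495 nm, emission 515-575 nm; read-out basis: percent activation from peak-to-basal fluorescence ratio, scaled between DMSO and carbachol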
OX1R antag-2 = antagonists of human orexin 1 receptor (OX1R); Orexin/Hypocretin receptor type 1 (Homo sapiens), O43613; OX1R-expressing cells, FRET antagonist read-out; inhibition, % at 6.6 µM; 330,000 tested, 1.8% active; in the data active means inhibition mostly above about 38%, no sharp cut-off; inactive means mostly below about 40%;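 further: 0% = agonist challenge alone and 100% = reference antagonist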
zfTRPN1 agonist = zebrafish TRPN1 channel agonists, primary screen, cell-based, HEK293, calcium fluorescence; HEK293 zebrafish TRPN1-YFP, Fluo-8 calcium fluorescence; 100% = response to 87 µM carbachol; activation, % at 3 µM; 220,000 tested, 0.18% active; AID 1424, 2008;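 active means activation above its plate's cutoff, the mean activation of test wells on that plate plus 3 SD, cut at about 19% in these data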;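 further: 0% = DMSO alone and 100% = 87 µM carbachol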
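System: zebrafish TRPN1-YFP in HEK293 cells / Dosing: 3 µM single point / Timing: dye loading 1 h at 37 °C, then 30 min room temperature / Signal: Fluo-8 calcium fluorescence, excitation 470-495 nm, emission 515-575 nm / Read-out basis: percent activation from peak over basal fluorescence ratio, control-normalized / Control set: high carbachol 87 µM, low DMSO alone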
Active calls of the source: *; / = not tested or not shown. A selection: hits, their analogues and other compounds. The true share with any hit is near 3.2%.

SMILES	OX1R antag-1	GPR7 antag	CHO parental Ca	TRPML3 ag	OX1R antag-2	zfTRPN1 agonist
CC(C)C(c1nnnn1C(C)(C)C)N1CCOCC1 (centres undefined)	-9	8	-3	-1	20	-1
Cc1sc2ncnc(N3CCN(Cc4ccccc4)CC3)c2c1-c1ccc(F)cc1	-58	17	-27	/	22	/
O=C(CN1CCN(S(=O)(=O)c2ccc(Cl)c(Cl)c2)CC1)N1CCCC1	-3	/	-18	/	8	/
O=C(Nc1ccc(Cl)cc1)Nn1cnnc1	/	0	/	/	/	/
O=C1Nc2ccccc2C1=Nc1cccc([N+](=O)[O-])c1	-12	9	-7	/	21	/
O=C(NCc1nnc(SCC(=O)N2CCN(c3ccccc3)CC2)o1)c1ccc(F)cc1	-22	-3	-6	/	13	/
COc1ccc(S(=O)(=O)Nc2ccc(F)cc2F)cc1C(=O)N1CCOCC1	-3	-8	-6	/	11	/
CNC(=S)N/N=C/c1c(Cl)cccc1Cl	-17	-21	-4	2	21	0
CCOc1ccc(-c2nc(CSCC(=O)N3CCN(c4cccc(OC)c4)CC3)c(C)o2)cc1	44*	1	75*	2	54*	5
COc1ccc(C(=O)Nc2cccc(C(=O)N/N=C/c3ccc(OC)cc3OC)c2)cc1	-27	0	-14	/	25	/
C=CCN(C(=O)CSC1=NC(=O)CN1C(C)=O)c1nc(C)c(-c2ccccc2)s1	-23	-8	-10	0	8	-2
COc1ccc(C(=O)c2cc([N+](=O)[O-])ccc2N2CCN(C)CC2)cc1	-2	34*	-19	0	23	1
CCN(CC)c1ccc(C(=O)OCC(=O)Nc2ccccc2-c2ccccc2)cc1	-3	4	67*	0	49*	-1
Cc1ccc2c(C)c(C(=O)N(C)C(C)c3ccon3)oc2c1C (centres undefined)	-25	-7	-16	/	29	/
COc1ccc(OC)c(COC(=O)c2cc([N+](=O)[O-])ccc2N2CCOCC2)c1	5	/	-15	/	32*	/
CCOC(=O)Cn1c(=N)n(CCOc2ccc3ccccc3c2)c2ccccc21	-8	21*	-4	0	6	1
COC(=O)C/C=C/[C@@H](C)[C@@H](/C=N/OC[C@@H](C)[C@H](OCc1ccccc1)C(C)C)NS(=O)(=O)c1ccc(C)cc1	-36	-27	-19	0	17	0
CC(C)(C)OC(=O)NCCCCCNC(=O)c1nc[nH]c1C(=O)NCc1ccc(CNC(=O)OC(C)(C)C)cc1	58*	/	40*	/	15	/
OCC1(Cc2ccccc2)CCCN(Cc2c[nH]c3ccccc23)C1 (centres undefined)	-17	0	-11	1	7	1
O=[N+]([O-])c1cccnc1Sc1ccc(F)cc1	-7	/	4	/	9	/
COc1ccc(S(=O)(=O)N2CCN(c3ccc(C)cc3C)CC2)cc1OC	-25	-26	36*	0	14	-2
CCOc1ccc(CCNC(=O)CS(=O)Cc2nc(-c3ccccc3C)oc2C)cc1OCC (centres undefined)	16	-1	-25	/	57*	/
COc1cccc(NC(=O)CCc2nc(-c3ccccc3F)no2)c1	0	-1	-14	0	3	-1
O=[N+]([O-])c1cnccc1Nc1ccccc1	-7	-2	-2	1	58*	0
CCOC(=O)C1CCCN(S(=O)(=O)c2cc(C(=O)OC)n(C)c2)C1 (centres undefined)	-2	3	26*	/	4	/
SMILES	OX1R antag-1	GPR7 antag	CHO parental Ca	TRPML3 ag	OX1R antag-2	zfTRPN1 agonist
CC(NC(=O)[C@H](NC(=O)[C@@H]1Cc2ccccc2CN1)c1ccccc1)c1ccccc1 (some centres undefined)	-16	-7	-16	/	50*	/
Cc1nc2ccc(NC(=O)c3ccccc3)cc2s1	-29	1	-8	1	16	0
CC(C)(C)OC(=O)NCCCCCNC(=O)c1[nH]cnc1C(=O)N[C@@H](Cc1ccccc1)C(=O)OCc1ccccc1	73*	-23	47*	2	8	2
CCCCC1(C)NC(=O)N(CC(=O)Nc2ccc(Cl)cc2C)C1=O (centres undefined)	0	/	-27	/	9	/
CCOC(=O)c1cccc(NC(=O)CCNS(=O)(=O)c2cc(Br)cnc2N)c1	22	0	-8	/	63*	/
O=S(=O)(/N=C(/Nc1ccc(F)c(F)c1F)c1ccccc1)c1ccccc1	-22	-5	-12	1	14	-2
O=[N+]([O-])c1ccc(Sc2n[nH]c(-c3ccccc3)n2)nc1	-12	9	-6	0	74*	0
N#CCCN1CCN(C2=NC(=O)/C(=C\c3cccs3)S2)CC1	-5	-7	11	0	42*	1
COC(=O)CCC(=O)OC1(C)C(=O)C=C2C=C(C3CC3)N(Cc3ccccc3)C=C2C1=O (centres undefined)	-22	/	-3	/	76*	/
CC(NC(=O)c1cc(COc2ccc3ncccc3c2)on1)c1ccc(F)cc1 (centres undefined)	43*	10	51*	4	56	9
O=C(COC(=O)C1CCCCC1)Nc1cc([N+](=O)[O-])ccc1F	-1	-7	-11	0	20	1
O=C(Nc1ccc(Oc2ccc(C(F)(F)F)cn2)c(Cl)c1)C1CC1	2	0	-8	1	18	1
Cc1ccc(S(=O)(=O)N2[C@@H](c3ccc(Cl)cc3)C(C(=O)O)=CC[C@H]2c2ccc(Cl)cc2)cc1	12	/	2	/	58*	/
COc1ccc(S(=O)(=O)NNC(=O)Nc2ccc(F)cc2F)c(OC)c1	1	0	9	/	10	/
O=C(Nc1ccccc1)Nc1nc(-c2ccccc2)cs1	21	-5	6	1	4	2
CN1Cc2c(N3CCOCC3)nc3sc(C(=O)c4ccc(Br)cc4)c(N)c3c2CC1(C)C	5	44*	35*	2	5	1
O=C(OCC(=O)N1CCN(C(=O)c2ccco2)CC1)c1ccccc1OCc1ccc(Cl)cc1	-26	28*	-27	0	15	4
N#Cc1ccc(NC(=O)Nc2ccc(Oc3ccc(NC(=O)Nc4ccc(C#N)cc4)cc3)cc2)cc1	2	10	38*	1	17	3
N#CCCN(Cc1cccs1)C(=O)c1ccc(Cl)cc1	-6	-13	-6	0	2	-1
NC(=O)C1CCN(CC(=O)Nc2cccc(C(=O)Nc3cccc(C(F)(F)F)c3)c2)CC1	-5	-5	-2	1	7	0
Cc1cccc(C)c1NC(=O)C1(N2C(=O)CC2c2ccccc2)CCCCC1 (centres undefined)	-27	18*	-19	-1	41	-3
CC(C)=CCC/C(C)=C/CNC(=O)C[C@H]1C[C@H](C(=O)N(C(C)C)C(C)C)[C@@]2(C)c3[nH]c4cc(CCC(=O)N(C)C)ccc4c3CCN2C1=O	22	/	-10	/	10	/
Cc1ccccc1C(=O)N1CCC(C(=O)Nc2ccc(S(=O)(=O)N3CCCCC3)cc2)CC1	-21	-2	-10	/	6	/
